Measurements of several laboratories.
Each line is one published result; the experiments were not run side by side. pEC50, pIC50: −log10 of the molar value.
Cell line: MM1.S
Observed: cell growth or viability

Compound	assay	setting	measurement	result
CON(C)C(=O)N1N=C(c2cc(F)ccc2F)S[C@@]1(CCCN)c1ccccc1	ATP luminescence	72 h	pIC50	8.31
CCS(=O)(=O)Nc1ccc(Oc2ccc(Cl)cc2)c(-c2cn(C)c(=O)c3ccccc23)c1	resazurin	72 h	pIC50	8.46
O=C(C[C@@H](C(F)F)n1ccc(F)n1)N1CCC(O)(Cn2cnc3c(cnn3-c3ccc(F)cc3)c2=O)CC1	ATP luminescence	5 days	pIC50	7.48
CC(C)C[C@H](NC(=O)[C@H](Cc1ccccc1)NC(=O)c1cnccn1)B(O)O	ATP luminescence		pEC50	8.82
CCOC(=O)C1=C(C)NC(=S)NC1c1cccc(O)c1 (centres unmarked)	ATP luminescence	72 h	pIC50	3.84
CC(C)C[C@H](NC(=O)[C@H](Cc1ccccc1)NC(=O)c1cnccn1)B(O)O	ATP luminescence	48 h	pIC50	7.82
C=CC(=O)N1CCC[C@@H](n2nc(-c3ccc(Oc4ccccc4)cc3)c3c(N)ncnc32)C1		48 h	GI50	7.56 µM
N[C@@H]1CCCN(c2c(/C=C3\SC(=O)NC3=O)cccc2-c2ccccc2)C1	thymidine uptake	72 h	GI50	0.711 µM
